Experimental data: ChEMBL document CHEMBL3588853, “Synthesis, biological evaluation, and molecular docking studies of novel 1-benzene acyl-2-(1-methylindol-3-yl)-benzimidazole derivatives as potential tubulin polymerization inhibitors” (Eur J Med Chem, 2015)

Tests used:
MCF7 = assay: Growth inhibition of human MCF7 cells assessed as inhibition of cell proliferation after 24 hrs by MTT assay; format: functional; details: MCF7, 24 h
Method in brief: (§1)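 Cells seeded at (1–5) × 10^3 per well and grown 12 h at 37 °C. Compounds added at increasing concentrations in medium with 10% FBS for 24 h. MTT dye then added, followed by 3–4 h at 37 °C. Medium discarded, formazan dissolved in DMSO and plate read. GI50 calculated relative to DMSO-treated control wells.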

Tubulin = Tubulin (Bos taurus, UniProt Q6B856+Q862F3); assay: Inhibition of bovine brain tubulin polymerization extent after 20 mins by turbidimetrically
Sequence of Tubulin (Q6B856 whole entry): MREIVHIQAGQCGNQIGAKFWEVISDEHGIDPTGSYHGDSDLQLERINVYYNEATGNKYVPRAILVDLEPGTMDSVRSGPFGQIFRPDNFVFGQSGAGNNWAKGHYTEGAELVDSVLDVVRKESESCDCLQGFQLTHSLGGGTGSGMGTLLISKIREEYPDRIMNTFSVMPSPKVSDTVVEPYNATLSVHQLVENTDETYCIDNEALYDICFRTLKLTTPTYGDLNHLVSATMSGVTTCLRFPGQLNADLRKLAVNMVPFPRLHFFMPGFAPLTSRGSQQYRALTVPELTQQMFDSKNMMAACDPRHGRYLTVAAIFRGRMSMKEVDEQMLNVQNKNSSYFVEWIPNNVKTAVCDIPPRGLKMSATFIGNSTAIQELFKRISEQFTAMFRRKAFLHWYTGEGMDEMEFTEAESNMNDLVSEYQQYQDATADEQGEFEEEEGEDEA
Sequence of Tubulin (Q862F3 whole entry): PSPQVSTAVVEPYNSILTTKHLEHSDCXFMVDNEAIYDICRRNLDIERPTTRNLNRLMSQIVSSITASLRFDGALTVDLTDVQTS

A549 = assay: Growth inhibition of human A549 cells assessed as inhibition of cell proliferation after 24 hrs by MTT assay; format: functional; details: A549, 24 h; method in brief: as §1
HepG2 = assay: Growth inhibition of human HepG2 cells assessed as inhibition of cell proliferation after 24 hrs by MTT assay; format: functional; details: HepG2, 24 h; method in brief: as §1
Tubulin (Bos taurus) = Tubulin (Bos taurus) (UniProt Q6B856+Q862F3); details: at 5 µM

| Structure (SMILES) | GI50 (MCF7) [µM] | IC50 (Tubulin) [µM] | GI50 (A549) [µM] | GI50 (HepG2) [µM] | inhibition (Tubulin (Bos taurus)) [%] |
| --- | --- | --- | --- | --- | --- |
| COc1ccc2c(c1)c(-c1nc3ccccc3n1C(=O)c1ccccc1)cn2C | 38.4 | 19.6 | 16.7 | 37.9 | 64 |
| Cn1cc(-c2nc3ccccc3n2C(=O)c2ccccc2)c2cc(Br)ccc21 | 50.3 | 25.3 | 23.1 | 48.1 | 60 |
| COc1ccccc1C(=O)n1c(-c2cn(C)c3ccc(Br)cc23)nc2ccccc21 | 36.2 | 17.3 | 12.8 | 34.6 | 68 |
| COc1cccc(C(=O)n2c(-c3cn(C)c4ccccc34)nc3ccccc32)c1 | 15.7 | 4.4 | 10.2 | 13.6 | 81 |
| COc1ccc(C(=O)n2c(-c3cn(C)c4ccc(Br)cc34)nc3ccccc32)cc1OC | 11.3 | 2.4 | 3.4 | 9.7 | 85 |
| COc1ccc(/C=C\c2cc(OC)c(OC)c(OC)c2)cc1O [COMBRETASTATIN A4] | 9.4 | – | 2.8 | 7.4 | 93 |
| COc1ccc2c(c1)c(-c1nc3ccccc3n1C(=O)c1cccc(Br)c1)cn2C | 52.7 | 29.2 | 24.8 | 51.3 | 57 |
| COc1cc(C(=O)n2c(-c3cn(C)c4ccccc34)nc3ccccc32)cc(OC)c1OC | 5.4 | 1.6 | 2.6 | 4.3 | 95 |
| COc1cc(C(=O)n2c(-c3cn(C)c4ccc(Br)cc34)nc3ccccc32)cc(OC)c1OC | 9.7 | 2 | 3 | 8.2 | 91 |
| COc1ccc2c(c1)c(-c1nc3ccccc3n1C(=O)c1ccccc1Br)cn2C | 55.8 | 32.3 | 29.5 | 54.2 | 55 |
| COc1ccccc1C(=O)n1c(-c2cn(C)c3ccccc23)nc2ccccc21 | 32.1 | 15.9 | 12.3 | 31.8 | 70 |
| Cn1cc(-c2nc3ccccc3n2C(=O)c2ccccc2)c2ccccc21 | 43.7 | 23.8 | 19.6 | 42.3 | 61 |
| COc1ccc(C(=O)n2c(-c3cn(C)c4ccc(OC)cc34)nc3ccccc32)cc1 | 14.8 | 3.5 | 4.9 | 12.8 | 82 |
